PubChem BioAssay AID504906 (The Scripps Research Institute Molecular Screening Center, 2011)

Biological target: Nuclear receptor ROR-alpha (Homo sapiens) (UniProt P35398)
Experiment: displacement of tritiated 25-hydroxycholesterol from RORa – biochemical, [3H]25-hydroxycholesterol, radioligand competition, GST-RORa LBD, orthogonal assay for RORA inverse agonist project, late-stage follow-up (AID 504906)
Conditions: [3H]25-hydroxycholesterol displacement, radioligand binding
Summary of the method: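 Material – purified GST-RORα ligand-binding domain (aa 304-556) · Reagent – 3 nM [3H]25-hydroxycholesterol · Medium – 50 mM HEPES buffer, pH 7.4, with 0.01% BSA · Signal – GF/B filter capture of bound radioligand · Read-out – Ki from nonlinear regression fit to mixed-inhibition model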

Nuclear receptor ROR-alpha (Homo sapiens), sequence (P35398 whole entry, looked up, the tested form may be a part): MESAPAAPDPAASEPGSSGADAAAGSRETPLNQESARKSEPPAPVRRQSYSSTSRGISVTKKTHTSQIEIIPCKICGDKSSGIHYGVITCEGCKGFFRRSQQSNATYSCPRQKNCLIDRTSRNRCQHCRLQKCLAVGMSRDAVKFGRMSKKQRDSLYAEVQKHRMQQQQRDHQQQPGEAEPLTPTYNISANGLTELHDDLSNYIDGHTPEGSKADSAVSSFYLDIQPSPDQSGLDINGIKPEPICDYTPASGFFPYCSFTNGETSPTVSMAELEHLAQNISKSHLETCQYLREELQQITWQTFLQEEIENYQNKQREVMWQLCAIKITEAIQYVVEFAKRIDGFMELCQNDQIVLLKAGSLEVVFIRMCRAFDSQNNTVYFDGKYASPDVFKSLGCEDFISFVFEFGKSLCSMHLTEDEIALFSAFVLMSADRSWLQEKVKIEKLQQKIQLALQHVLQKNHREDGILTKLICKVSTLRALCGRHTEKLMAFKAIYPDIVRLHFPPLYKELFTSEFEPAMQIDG

A Ki of 220 nM was found for O=S(=O)(Nc1ccc(C(O)(C(F)(F)F)C(F)(F)F)cc1)c1cccs1 in this work.
